# From PubChem
# An excerpt weighted towards active compounds, which were near 2.8% of everything screened.
# EBI2 antag: antagonists of human EBI2 receptor; EBI2 beta-arrestin recruitment, luminescence, 7a,25-OHC stimulated; inhibition, % at 5 µM; 0.81% of 360,000 active; in the data active = inhibition above about 38%;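 note: enzyme fragment complementation signal reports receptor beta-arrestin coupling in cells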
# MC4R antagonist: antagonists of human melanocortin 4 receptor (MC4R) | P32245 | MC4R-expressing cells, MTII-stimulated cAMP, LANCE TR-FRET | inhibition, % at 6.5 µM | 0.48% of 360,000 active | AID 540295;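 active = inhibition above its plate's cutoff, the mean of tested wells on that plate plus 3 SD, cut at about 29% in these data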
#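 System: U2OS cells stably expressing human melanocortin 4 receptor (MC4R). Reagent: Melanotan II challenge after compound preincubation. Doses: 6.5 µM. Times: 30-min compound, 1-h challenge, 1-h detection, room temperature. Measured by: TR-FRET with Eu-cAMP and labeled anti-cAMP, 671 nm. Replicates: singlicate.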
# m5-HT2A agonist: agonists of mouse serotonin 5-HT2A receptor (HTR2A); AID 624169; CHO-K1 mHTR2A beta-arrestin complementation, luminescence; percent of 30 µM serotonin response; activation, % at 7.6 µM; P35363; 0.66% of 360,000 active;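 active = activation above a run cutoff, the mean activation of all tested compounds plus 3 SD, cut at about 14% in these data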
# MC4R barr agon: agonists of human melanocortin 4 receptor (MC4R) beta-arrestin. P32245. U2OS MC4R beta-arrestin complementation, luminescence; percent of melanotan II response, DMSO zero. activation, % at 8.9 µM. 0.98% of 360,000 active. AID 540308;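 active = activation above a per-plate cutoff, the mean activation of sample wells on that plate plus 3 SD, cut at about 8% in these data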
# MC4R barr conf: human MC4R beta-arrestin agonism confirmation. shares compounds with MC4R barr agon. U2OS MC4R beta-arrestin recruitment, luminescence; scaled DMSO 0%, Melanotan II 100%. activation, % at 8.9 µM. 31% of 2,400 active. AID 602192;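 active = mean activation across replicates above the hit cutoff set in the earlier primary screen, cut at about 8% in these data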
# MOR DOR agonist: counter-screen for MC4R agonists: agonists of mu-delta opioid heterodimer | activation, % at 9.2 µM | U2OS PathHunter beta-arrestin, beta-gal luminescence; percent of deltorphin B response, DMSO zero | shares compounds with MC4R barr agon | AID 602194 | 5.8% of 2,400 active;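 active = mean activation across replicates exceeds the hit threshold derived in the earlier primary screen, cut at about 18% in these data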
# Numbers stand for hits; - = inactive; . = not tested or not shown.
SMILES,EBI2 antag,MC4R antagonist,m5-HT2A agonist,MC4R barr agon,MC4R barr conf,MOR DOR agonist
Clc1nnc2c3ccccc3ccn12,-,-,-,-,.,.
Cc1ccc(Sc2ncccc2C(N)=O)cc1,-,-,-,-,.,.
CCOC(=O)[C@@H](NC(=O)/C=C/[C@H]1O[C@@H](n2cc(C)c(=O)[nH]c2=O)C[C@@H]1O)C(C)C,-,.,-,.,.,.
CCCc1cc(=O)oc2cc(OCC(=O)NCCc3c[nH]c4ccccc34)ccc12,-,-,-,17,14,25
CCn1c(SCC(=O)Nc2ccccc2)nc2c(c1=O)SCC2,-,-,-,-,.,.
COC(=O)CCC(C)C1CCC2C3CCC4CC(O)CCC4(C)C3=CC(=O)C12C (stereo not given),-,-,-,-,.,.
Cc1ccc(Nc2nc(N)nc(CCl)n2)cc1,-,-,-,14,17,18
O=C1C=C(c2ccc(Cl)c(C(F)(F)F)c2)C[C@@H](c2ccc(F)cc2)C1,-,-,-,-,.,.
CC(Sc1nc(N)cc(=O)[nH]1)C(=O)Nc1nc2c(s1)CCCC2 (stereo not given),-,-,-,-,.,.
O=c1[nH]c(CSc2nnc(Nc3ccccc3)s2)nc2ccccc12,-,-,-,9.7,-,-
Cc1ccc(C)c(Cn2cnc3c(nnn3-c3ccc(F)cc3)c2=O)c1,-,-,-,13,-,-
COc1ccccc1C(CCNCc1ccc(N(C)C)cc1)c1ccc(OC(C)C)cc1 (stereo not given),-,-,-,13,-,29
CC(=O)Nc1cc(-c2ccc(C(=O)NC3CC3)cc2)cn2c(-c3cccc(C(F)(F)F)c3)cnc12,-,-,-,11.1,20.4,-
COc1ccccc1CCNC(=O)C1CCN(c2nnc(C)c3c(C)n(-c4ccc(C)cc4)nc23)CC1,-,-,-,10.3,-,-
C=CCn1c(SCC(=O)NCCO)nc2sc(C)c(C)c2c1=O,-,-,-,-,.,.
Cc1ccc(C(=O)NC(=S)Nc2ccc(NC(=O)c3cccs3)cc2)cc1[N+](=O)[O-],-,-,-,29,-,-
COc1cc(-c2nnc3sc(Cc4ccc(Cl)cc4)nn23)cc(OC)c1OC,-,-,-,14,11,-
O=C(NCc1ccco1)c1cc(-c2ccc3c(c2)OCO3)on1,-,-,-,12,-,-
CN(CC(=O)Nc1c(Cl)cccc1Cl)C(=O)Cc1ccc2c(c1)CCC2,-,-,-,-,.,.
O=c1n2c(c(O)n1C1CCCCC1)C(c1ccccc1)=Nc1ccccc1C2,-,.,-,.,.,.
O=C(NCC(c1ccc(F)cc1)N1CCOCC1)c1nn(-c2ccccc2)c(=O)c2ccccc12 (stereo not given),-,-,-,-,.,.
COc1cc(C)c(/C=C(\C#N)C(=O)Nc2cccc(C)c2)cc1C(C)C,-,-,-,13,-,-
CC1=CC2=NC(=O)/C(=C\c3cccn3CCOc3ccc(C)c(C)c3)C(=N)N2O1,-,-,-,13.7,-,-
COc1ccccc1C1NC(=O)NC(C)=C1C(=O)OCc1ccccc1 (stereo not given),-,-,-,-,.,.
COc1ccc(NC(=O)C2(C)CCN2Cc2ccc(OC)c3ccccc23)cc1OC (stereo not given),-,-,-,-,.,.
SMILES,EBI2 antag,MC4R antagonist,m5-HT2A agonist,MC4R barr agon,MC4R barr conf,MOR DOR agonist
Cc1ccc2nsnc2c1NC(=O)c1sc2ccccc2c1Cl,-,-,-,12.9,-,-
COc1cccc(NC(=O)C(=O)N/N=C(\C)CC(=O)Nc2ccc(NC(C)=O)cc2)c1,-,-,-,-,.,.
O=[N+]([O-])c1cc(S(=O)(=O)N2CCCC2)ccc1N/N=C/c1ccncc1,-,-,-,-,.,.
O=C(OCc1cc(=O)n2c(n1)sc1ccccc12)c1ccc(O)cc1O,-,-,-,17,-,-
O=C(CSc1nc2nc3c(cc2c(=O)n1-c1ccccc1)CCCC3)Nc1ccccc1,-,-,-,-,.,.
Cc1n[nH]c(C)c1S(=O)(=O)N(CC(=O)N1CCc2ccccc21)c1ccc(C(C)C)cc1,-,-,-,13,-,-
CCc1ccc(-n2nc3ccc(NC(=O)c4ccc5c(c4)OCO5)cc3n2)cc1,-,-,-,11,-,-
COc1ccc(NC(=O)Cc2c(SC)c3ccccc3n2Cc2ccccc2)cc1,-,-,-,24,-,-
C/C(=N/OCO/N=C(\C)c1ccccc1F)c1ccccc1F,-,-,-,9.6,-,-
O=C(Nc1cc(Cl)ccc1Oc1ccccc1)c1ccccc1F,-,-,-,-,.,.
